Calls of active or inactive are those of the source. The rule behind the calls is not given here. Where a SMILES comes first, the peptide text is derived from it.
Columns and labels:
Type in all cases: functional, cell-based
[1] = molecular target: Calcitonin gene-related peptide type 1 receptor (Homo sapiens) (UniProt Q16602); test: Partial agonist activity at human CGRP1 expressed in HEK293 cells assessed by measuring cAMP production upto 1 uM
Summary of the method: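 HEK293 cells stably expressing CRLR were exposed to CGRP27-37 analogues up to 1 µM without α-CGRP. cAMP production was measured with a fluorescence-based kit as the read-out.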

[2] = molecular target: Calcitonin gene-related peptide type 1 receptor (Homo sapiens, UniProt O60894+Q16602); test: (§1) Antagonist activity against human CGRP1 expressed in HEK293 cells assessed as inhibition of human alpha-CGRP-promoted cAMP production
Summary of the method: (§2)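 HEK293 cells stably expressing CRLR, seeded at 5000 cells/well. Cells preincubated with peptide analogues for 15 min at 37 °C, then stimulated with 0.5 nM α-CGRP for 15 min at 37 °C. cAMP measured with a fluorescence-based kit. Peptides tested up to 100 µM. At least three independent experiments in triplicate, analysed by nonlinear curve fitting; mean ± SEM.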

[3] = molecular target: Calcitonin gene-related peptide type 1 receptor (Homo sapiens) (UniProt Q16602); test: as §1; design: concentration or dose not given beside the values; details: concentration not given here; summary of the method: as §2
[4] = molecular target: Calcitonin gene-related peptide type 1 receptor (Homo sapiens) (UniProt Q16602); test: Antagonist activity against human CGRP1 expressed in HEK293 cells assessed as inhibition of human alpha-CGRP-promoted cAMP production upto 100 uM; summary of the method: as §2

Calcitonin gene-related peptide type 1 receptor, sequence (Q16602 whole entry, one chain of several): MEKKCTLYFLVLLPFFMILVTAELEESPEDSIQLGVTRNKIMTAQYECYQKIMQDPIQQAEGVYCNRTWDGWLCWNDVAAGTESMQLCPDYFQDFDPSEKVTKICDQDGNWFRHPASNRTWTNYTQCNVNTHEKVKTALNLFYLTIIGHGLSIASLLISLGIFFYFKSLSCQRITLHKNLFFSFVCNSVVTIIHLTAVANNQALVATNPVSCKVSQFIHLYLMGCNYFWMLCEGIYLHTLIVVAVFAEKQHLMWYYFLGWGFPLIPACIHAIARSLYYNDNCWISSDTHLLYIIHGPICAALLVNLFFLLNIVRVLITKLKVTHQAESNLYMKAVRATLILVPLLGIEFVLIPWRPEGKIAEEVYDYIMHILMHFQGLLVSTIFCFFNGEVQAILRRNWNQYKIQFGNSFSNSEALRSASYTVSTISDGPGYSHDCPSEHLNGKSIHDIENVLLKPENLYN
Calcitonin gene-related peptide type 1 receptor (Homo sapiens), sequence (Q16602 whole entry): as the sequence (Q16602 whole entry, one chain of several) above

Compound	Activity [1]	IC50 [2] [µM]	inhibition [3] [%]	Activity [4]
CC(C)[C@H](NC(=O)[C@H](CC(=O)O)NC(=O)[C@@H](NC(=O)[C@@H]1CCCN1C(=O)[C@@H](NC(=O)[C@@H](N)Cc1ccccc1)C(C)C)[C@@H](C)O)C(=O)N[C@H]1CC[C@H]2CC[C@@H](C(=O)N[C@@H](Cc3ccccc3)C(=O)N[C@@H](C)C(=O)N[C@@H](Cc3ccccc3)C(N)=O)N2C1=O	inactive	0.107	70	–
CC(C)[C@H](NC(=O)[C@H](CC(=O)O)NC(=O)[C@@H](NC(=O)[C@@H]1CCCN1)[C@@H](C)O)C(=O)NCC(=O)N1CCCC1C(=O)N[C@@H](Cc1ccccc1)C(=O)N[C@H]1C[C@H]2C[C@@H](c3ccccc3)C[C@@H](C(N)=O)N2C1=O (stereo partly drawn) (HELM PEPTIDE1{P.T.D.V.G.[O=C(C1CCCN1[*:1])[*:2]].F.[NC(=O)[C@@H]1C[C@H](c2ccccc2)C[C@@H]2C[C@H](N[*:1])C(=O)N21]}$$$$V2.0)	–	–	–	inactive
CC(C)[C@H](NC(=O)[C@H](CC(=O)O)NC(=O)[C@@H](NC(=O)[C@@H]1CCCN1)[C@@H](C)O)C(=O)NCC(=O)N[C@H]1C[C@H]2CCC[C@@H](C(=O)N[C@@H](C)C(=O)N[C@@H](Cc3ccccc3)C(N)=O)N2C1=O	–	–	–	inactive
CC(C)[C@H](NC(=O)[C@H](CC(=O)O)NC(=O)[C@@H](NC(=O)[C@@H]1CCCN1C(=O)[C@@H](NC(=O)[C@@H](N)Cc1ccccc1)C(C)C)[C@@H](C)O)C(=O)NCC(=O)N[C@H]1CC[C@H]2CC[C@@H](C(=O)N[C@@H](C)C(=O)N[C@@H](Cc3ccccc3)C(N)=O)N2C1=O	inactive	–	–	inactive
CC(C)[C@H](NC(=O)[C@H](CC(=O)O)NC(=O)[C@@H](NC(=O)[C@@H]1CCCN1C(=O)[C@@H](NC(=O)[C@@H](N)Cc1ccccc1)C(C)C)[C@@H](C)O)C(=O)NNC(=O)N1CCC[C@H]1C(=O)N[C@@H](Cc1ccccc1)C(=O)N[C@@H](C)C(=O)N[C@@H](Cc1ccccc1)C(N)=O	–	0.0676	–	–
CC(C)[C@H](NC(=O)[C@H](CC(=O)O)NC(=O)[C@@H](NC(=O)[C@@H]1CCCN1C(=O)[C@@H](NC(=O)[C@@H](N)Cc1ccccc1)C(C)C)[C@@H](C)O)C(=O)NCC(=O)N1CCC[C@@H]1C(=O)N[C@@H](Cc1ccccc1)C(=O)N[C@H]1C[C@H]2C[C@@H](c3ccccc3)C[C@@H](C(N)=O)N2C1=O	inactive	–	–	inactive
CC(C)[C@H](NC(=O)[C@@H](N)Cc1ccccc1)C(=O)N1CCC[C@@H]1C(=O)N[C@H](C(=O)N[C@@H](CC(=O)O)C(=O)N[C@H]1C[C@H]2CCC[C@@H](C(=O)N3CCC[C@H]3C(=O)N[C@@H](Cc3ccccc3)C(=O)N[C@@H](C)C(=O)N[C@@H](Cc3ccccc3)C(N)=O)N2C1=O)[C@H](C)O	inactive	–	–	inactive
CC(C)[C@H](NC(=O)[C@H](CC(=O)O)NC(=O)[C@@H](NC(=O)[C@@H]1CCCN1C(=O)[C@@H](NC(=O)[C@@H](N)Cc1ccccc1)C(C)C)[C@@H](C)O)C(=O)NCC(=O)N[C@H]1C[C@H]2CCC[C@@H](C(=O)N[C@@H](C)C(=O)N[C@@H](Cc3ccccc3)C(N)=O)N2C1=O	inactive	–	–	inactive
C[C@H](NC(=O)[C@H](Cc1ccccc1)NC(=O)[C@@H]1CCCN1C(=O)CNC(=O)[C@@H]1CC[C@@H]2CC[C@H](NC(=O)[C@@H](NC(=O)[C@@H]3CCCN3)[C@H](C)O)C(=O)N21)C(=O)N[C@@H](Cc1ccccc1)C(N)=O	–	–	–	inactive
CC(C)[C@H](NC(=O)[C@H](CC(=O)O)NC(=O)[C@@H](NC(=O)[C@@H]1CCCN1C(=O)[C@@H](NC(=O)[C@H](N)Cc1ccccc1)C(C)C)[C@@H](C)O)C(=O)NNC(=O)N1CCC[C@H]1C(=O)N[C@@H](Cc1ccccc1)C(=O)N[C@@H](C)C(=O)N[C@@H](Cc1ccccc1)C(N)=O	inactive	–	70	–
CC(C)[C@H](NC(=O)[C@H](CC(=O)O)NC(=O)[C@@H](NC(=O)[C@@H]1CCCN1C(=O)[C@@H](NC(=O)[C@@H](N)Cc1ccccc1)C(C)C)[C@@H](C)O)C(=O)NCC(=O)N1CCC[C@H]1C(=O)N[C@@H](Cc1ccccc1)C(=O)N[C@@H](C)C(=O)N[C@@H](Cc1ccccc1)C(N)=O	inactive	–	68	–
CC(C)[C@H](NC(=O)[C@H](CC(=O)O)NC(=O)[C@@H](NC(=O)C1CCCN1)[C@@H](C)O)C(=O)NCC(=O)N[C@H]1C[C@H]2C[C@@H](c3ccccc3)C[C@@H](C(=O)N[C@@H](C)C(=O)N[C@@H](Cc3ccccc3)C(N)=O)N2C1=O (stereo partly drawn)	–	–	–	inactive
CC(C)[C@H](NC(=O)[C@H](CC(=O)O)NC(=O)[C@@H](NC(=O)[C@@H]1CCCN1C(=O)[C@@H](NC(=O)[C@@H](N)Cc1ccccc1)C(C)C)[C@@H](C)O)C(=O)NCC(=O)N1CCC[C@H]1C(=O)N[C@@H](Cc1ccccc1)C(=O)NN(C)C(=O)N[C@@H](Cc1ccccc1)C(N)=O	–	3.55	–	–
CC(C)[C@H](NC(=O)[C@H](CC(=O)O)NC(=O)[C@@H](NC(=O)[C@@H]1CCCN1C(=O)[C@@H](NC(=O)[C@H](N)Cc1ccccc1)C(C)C)[C@@H](C)O)C(=O)NCC(=O)N1CCC[C@H]1C(=O)NN(Cc1ccccc1)C(=O)N[C@@H](C)C(=O)N[C@@H](Cc1ccccc1)C(N)=O	inactive	–	69	–
CC(C)[C@H](NC(=O)[C@@H](N)Cc1ccccc1)C(=O)N1CCC[C@H]1C(=O)N[C@H](C(=O)N[C@H]1C[C@H]2CCC[C@@H](C(=O)NCC(=O)N3CCC[C@H]3C(=O)N[C@@H](Cc3ccccc3)C(=O)N[C@@H](C)C(=O)N[C@@H](Cc3ccccc3)C(N)=O)N2C1=O)[C@H](C)O	inactive	–	–	inactive
CC(C)[C@H](NC(=O)[C@H](CC(=O)O)NC(=O)[C@@H](NC(=O)[C@@H]1CCCN1C(=O)[C@@H](NC(=O)[C@@H](N)Cc1ccccc1)C(C)C)[C@@H](C)O)C(=O)NCC(=O)N1CCC[C@H]1C(=O)NN(Cc1ccccc1)C(=O)N[C@@H](C)C(=O)N[C@@H](Cc1ccccc1)C(N)=O	–	5.75	–	–
H-PTDVGPFAF-NH2	–	0.776	81	–

More lines, now with the values ahead:

Activity [1]	IC50 [2] [µM]	inhibition [3] [%]	Activity [4]	Compound
–	–	–	inactive	CC(C)[C@H](NC(=O)[C@H](CC(=O)O)NC(=O)[C@@H](NC(=O)[C@@H]1CCCN1)[C@@H](C)O)C(=O)NCC(=O)N1CCC[C@H]1C(=O)NN(Cc1ccccc1)C(=O)N[C@@H](C)C(=O)N[C@@H](Cc1ccccc1)C(N)=O (HELM PEPTIDE1{P.T.D.V.G.P.[O=C(N(Cc1ccccc1)N[*:1])[*:2]].A.F.[am]}$$$$V2.0)
–	–	–	inactive	CC(C)[C@H](NC(=O)[C@H](CC(=O)O)NC(=O)[C@@H](NC(=O)[C@@H]1CCCN1)[C@@H](C)O)C(=O)NNC(=O)N1CCC[C@H]1C(=O)N[C@@H](Cc1ccccc1)C(=O)N[C@@H](C)C(=O)N[C@@H](Cc1ccccc1)C(N)=O (HELM PEPTIDE1{P.T.D.V.[O=C(NN[*:1])[*:2]].P.F.A.F.[am]}$$$$V2.0)
inactive	–	–	inactive	CC(C)[C@H](NC(=O)[C@H](CC(=O)O)NC(=O)[C@@H](NC(=O)C1CCCN1C(=O)[C@@H](NC(=O)[C@@H](N)Cc1ccccc1)C(C)C)[C@@H](C)O)C(=O)NCC(=O)N[C@H]1C[C@H]2C[C@@H](c3ccccc3)C[C@@H](C(=O)N[C@@H](C)C(=O)N[C@@H](Cc3ccccc3)C(N)=O)N2C1=O (stereo partly drawn)
inactive	0.38	59	–	CC(C)[C@H](NC(=O)N(CC(=O)O)NC(=O)[C@@H](NC(=O)[C@@H]1CCCN1C(=O)[C@@H](NC(=O)[C@@H](N)Cc1ccccc1)C(C)C)[C@@H](C)O)C(=O)NCC(=O)N1CCC[C@H]1C(=O)N[C@@H](Cc1ccccc1)C(=O)N[C@@H](C)C(=O)N[C@@H](Cc1ccccc1)C(N)=O (HELM PEPTIDE1{F.V.P.T.[O=C(O)CN(N[*:1])C(=O)[*:2]].V.G.P.F.A.F.[am]}$$$$V2.0)
inactive	–	–	inactive	CC(C)[C@H](NC(=O)[C@H](CC(=O)O)NC(=O)[C@@H](NC(=O)[C@@H]1CCCN1C(=O)[C@@H](NC(=O)[C@@H](N)Cc1ccccc1)C(C)C)[C@@H](C)O)C(=O)N[C@H]1C[C@H]2CCC[C@@H](C(=O)N[C@@H](Cc3ccccc3)C(=O)N[C@@H](C)C(=O)N[C@@H](Cc3ccccc3)C(N)=O)N2C1=O
–	–	–	inactive	CC(C)[C@H](NC(=O)[C@H](CC(=O)O)NC(=O)[C@@H](NC(=O)[C@@H]1CCCN1)[C@@H](C)O)C(=O)NCC(=O)N1CCC[C@H]1C(=O)N[C@@H](Cc1ccccc1)C(=O)NN(C)C(=O)N[C@@H](Cc1ccccc1)C(N)=O (HELM PEPTIDE1{P.T.D.V.G.P.F.[CN(N[*:1])C(=O)[*:2]].F.[am]}$$$$V2.0)
–	4.47	68	–	CC(C)[C@H](NC(=O)[C@H](CC(=O)O)NC(=O)[C@@H](NC(=O)[C@@H]1CCCN1)[C@@H](C)O)C(=O)NCC(=O)N1CCCN1C(=O)N[C@@H](Cc1ccccc1)C(=O)N[C@@H](C)C(=O)N[C@@H](Cc1ccccc1)C(N)=O (HELM PEPTIDE1{P.T.D.V.G.[O=C(N1CCCN1[*:1])[*:2]].F.A.F.[am]}$$$$V2.0)
inactive	–	51	–	CC(C)[C@H](NC(=O)[C@H](CC(=O)O)NC(=O)[C@@H](NC(=O)[C@@H]1CCCN1C(=O)[C@@H](NC(=O)[C@H](N)Cc1ccccc1)C(C)C)[C@@H](C)O)C(=O)NCC(=O)N1CCC[C@H]1C(=O)N[C@@H](Cc1ccccc1)C(=O)NN(C)C(=O)N[C@@H](Cc1ccccc1)C(N)=O
–	–	–	inactive	CC(C)[C@H](NC(=O)N(CC(=O)O)NC(=O)[C@@H](NC(=O)[C@@H]1CCCN1)[C@@H](C)O)C(=O)NCC(=O)N1CCC[C@H]1C(=O)N[C@@H](Cc1ccccc1)C(=O)N[C@@H](C)C(=O)N[C@@H](Cc1ccccc1)C(N)=O (HELM PEPTIDE1{P.T.[O=C(O)CN(N[*:1])C(=O)[*:2]].V.G.P.F.A.F.[am]}$$$$V2.0)

Source: ChEMBL document CHEMBL1142953, “Calcitonin gene-related peptide analogues with aza and indolizidinone amino acid residues reveal conformational requirements for antagonist activity at the human calcitonin gene-related peptide 1 receptor” (J Med Chem, 2007)
